ChEMBL document CHEMBL1134641, “Progress toward the development of a safe and effective agent for treating reentrant cardiac arrhythmias: synthesis and evaluation of ibutilide analogues with enhanced metabolic stability and diminished proarrhythmic potential” (2001)
Values joined by “and” are separate entries in the source; they are usually repeats but may differ in a detail not shown here. Equal values may be shown once.

Tests used:
[1] = test system: Canis familiaris; assay: Atrial effective refractory period (AEPR) measured in canine 24-h Infarction model at an cumulative intravenous dose of 2.4 uM/kg; assay type: functional, Canis lupus familiaris, Cardiac atrium
Procedure, shortened: (§1)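 Male mongrel dogs (16-22 kg) with LAD permanently ligated in two stages; studied 24 h later. […] given IV in sequential doses to cumulative 0.24, 0.72, 2.4 µmol/kg. Saline controls (n=8) received vehicle, then a single IV 2.4 µmol/kg dose at the end. Measurements taken at baseline and 15 min after each dose. Means ± SEM, paired t-test, p ≤ 0.05.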

[2] = test system: Canis familiaris; assay: Number of canine in which ventricular fibrillation (VF) was observed in PES-induced arrhythmias at an cumulative intravenous dose of 0.24 uM/kg; assay type: functional, Canis lupus familiaris, Cardiac ventricle
Procedure, shortened: (§2)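 Male mongrel dogs (16-22 kg) with LAD ligated in two stages, studied 24 h later. Programmed electrical stimulation at baseline and 15 min after each iv dose in saline (cumulative 0.24, 0.72, 2.4 µmol/kg). Saline controls then received a single 2.4 µmol/kg iv dose. Responses scored as NI (≤15 beats), NSVT (>15 beats, ends within 30 s), SVT (>30 s, needing pacing or cardioversion) or VF. A positive response was repeated.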

[3] = test system: Canis familiaris; assay: QT interval measured in canine just after inducing atrial flutter (AFL) termination by the compound at a dose of 12.0 uM/kg; assay type: functional, Canis lupus familiaris, Heart
Procedure, shortened: (§3)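 Conscious, sling-restrained dogs with chronically implanted electrodes, studied after 2 weeks of recovery. Sustained AFL (>5 min) induced. Compound in saline given iv every 5 min to cumulative 0.024-12.0 µmol/kg. At AFL termination, HR, QT (paced cycle length 300 ms), AERP and VERP measured. Measurements then taken 3 min after each further dose. Significance p≤0.05 vs baseline.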

[4] = test system: Canis familiaris; assay: QT interval measured in canine just after inducing atrial flutter (AFL) termination by the compound at a dose of 0.6 umol/kg; assay type: functional, Canis lupus familiaris, Heart; procedure, shortened: as §3
[5] = test system: Canis familiaris; assay: Number of canine in which nonsustained ventricular tachycardia (NSVT) was observed in PES-induced arrhythmias at an cumulative intravenous dose of 2.4 uM/kg; assay type: functional, Canis lupus familiaris, Cardiac ventricle; procedure, shortened: as §2
[6] = test system: Canis familiaris; assay: Atrial effective refractory period (AERP) measured in canine just after inducing atrial flutter (AFL) termination by the compound at a dose of 0.6 umol/kg; assay type: functional, Canis lupus familiaris, Heart
[7] = test system: Canis familiaris; assay: Heart Rate measured in canine just after inducing atrial flutter (AFL) termination by the compound at a dose of 0.6 umol/kg; assay type: functional, Canis lupus familiaris
[8] = test system: Canis familiaris; assay: Heart rate measured in canine 24-h Infarction model at a single intravenous dose of 2.4 uM/kg; assay type: functional, Canis lupus familiaris; procedure, shortened: as §1
[9] = species: Canis familiaris; assay: Atrial flutter cycle length (AFCLl) measured in canine just after inducing atrial flutter (AFL) termination by the compound; assay type: functional, Canis lupus familiaris, Heart
[10] = species: Canis familiaris; assay: Ventricular effective refractory period ([…]) measured in canine just after inducing atrial flutter (AFL) termination by the compound; assay type: functional, Canis lupus familiaris, Heart
Procedure, shortened: (§4)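 Conscious dogs, loosely restrained in a sling, with exteriorized electrode leads, studied 2 weeks after instrumentation. AFL was induced and counted as sustained if it lasted 5 min. Compound in saline given intravenously every 5 min to cumulative 0.024-12.0 µmol/kg. VERP was measured at AFL termination and 3 min after each dose. Results are means ± SEM versus baseline, p ≤ 0.05.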

[11] = test system: Canis familiaris; assay: Ventricular effective refractory (VEPR) period measured in canine 24-h Infarction model at an cumulative intravenous dose of 0.72 uM/kg; assay type: functional, Canis lupus familiaris, Heart
Procedure, shortened: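 Male mongrel dogs (16-22 kg) with LAD permanently ligated in two stages, studied 24 h after ligation. Compound given in saline (6.0 µmol/mL) as sequential intravenous doses to reach cumulative 0.24, 0.72 and 2.4 µmol/kg. VERP and other measurements taken at baseline and 15 min after each dose. Saline-dosed dogs served as controls. Results are means ± SEM, paired t-test, p ≤ 0.05.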

[12] = test system: Canis familiaris; assay: Ventricular effective refractory period ([…]) measured in canine just after inducing atrial flutter (AFL) termination by the compound at a dose of 0.24 umol/kg; assay type: functional, Canis lupus familiaris, Heart; procedure, shortened: as §4
[13] = test system: Canis familiaris; assay: Spontaneous arrhythmias measured in canine 24-h Infarction model at an cumulative intravenous dose of 0.72 uM/kg; assay type: functional, Canis lupus familiaris
Procedure, shortened: (§5)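 Dogs 24 h after two-stage LAD ligation. Compound in saline given iv in sequential doses (cumulative 0.24, 0.72, 2.4 µmol/kg); saline controls then given a single 2.4 µmol/kg iv dose. HR, IVR, BP, QT, spontaneous arrhythmias/min, ERPs and MAPD90 measured at baseline and 15 min after each dose. Means ± SEM, paired t-test, p≤0.05.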

[14] = test system: Canis familiaris; assay: Ventricular MAPD90 measured in canine 24-h Infarction model at an cumulative intravenous dose of 0.72 uM/kg; assay type: functional, Canis lupus familiaris, Heart; procedure, shortened: as §5
[15] = test system: Canis familiaris; assay: Idioventricular heart rate (IVR) measured in canine 24-h Infarction model at a single intravenous dose of 2.4 uM/kg; assay type: functional, Canis lupus familiaris; procedure, shortened: as §1
[16] = test system: Canis familiaris; assay: Atrial effective refractory period (AERP) measured in canine just after inducing atrial flutter (AFL) termination by the compound at a dose of 0.24 umol/kg; assay type: functional, Canis lupus familiaris, Heart
[17] = test system: Canis familiaris; assay: Blood pressure measured in canine 24-h Infarction model at an cumulative intravenous dose of 0.72 uM/kg; assay type: functional, Canis lupus familiaris; procedure, shortened: as §1
[18] = test system: Canis familiaris; assay: Number of canine in which sustained ventricular tachycardia (SVT) was observed in PES-induced arrhythmias at an cumulative intravenous dose of 0.24 uM/kg; assay type: functional, Canis lupus familiaris, Cardiac ventricle; procedure, shortened: as §2
[19] = test system: Canis familiaris; assay: Number of canine in which sustained ventricular tachycardia (SVT) was observed in PES-induced arrhythmias at an cumulative intravenous dose of 0.72 uM/kg; assay type: functional, Canis lupus familiaris, Cardiac ventricle; procedure, shortened: as §2
[20] = test system: Canis familiaris; assay: Idioventricular heart rate (IVR) measured in canine 24-h Infarction model at an cumulative intravenous dose of 0.24 uM/kg; assay type: functional, Canis lupus familiaris; procedure, shortened: as §1
[21] = test system: Canis familiaris; assay: QT interval measured in canine just after inducing atrial flutter (AFL) termination by the compound at a dose of 9.6 uM/kg; assay type: functional, Canis lupus familiaris, Heart; procedure, shortened: as §3
[22] = test system: Canis familiaris; assay: QT interval measured in canine 24-h Infarction model at an cumulative intravenous dose of 0.72 uM/kg; assay type: functional, Canis lupus familiaris; procedure, shortened: as §5
[23] = test system: Canis familiaris; assay: Heart rate measured in canine 24-h Infarction model at an cumulative intravenous dose of 0.72 uM/kg; assay type: functional, Canis lupus familiaris; procedure, shortened: as §1
[24] = test system: Canis familiaris; assay: QT interval measured in canine just after inducing atrial flutter (AFL) termination by the compound at a dose of 2.4 uM/kg; assay type: functional, Canis lupus familiaris, Heart; procedure, shortened: as §3
[25] = test system: Canis familiaris; assay: Atrial MAPD90 measured in canine 24-h Infarction model at an cumulative intravenous dose of 0.24 uM/kg; assay type: functional, Canis lupus familiaris, Cardiac atrium; procedure, shortened: as §1
[26] = test system: Canis familiaris; assay: QT interval measured in canine 24-h Infarction model at a single intravenous dose of 2.4 uM/kg; assay type: functional, Canis lupus familiaris; procedure, shortened: as §5
[27] = test system: Canis familiaris; assay: Number of canine in which ventricular fibrillation (VF) was observed in PES-induced arrhythmias at an single intravenous dose of 2.4 uM/kg; assay type: functional, Canis lupus familiaris, Cardiac ventricle; procedure, shortened: as §2
[28] = test system: Canis familiaris; assay: Atrial effective refractory period (AEPR) measured in canine 24-h Infarction model at an cumulative intravenous dose of 0.24 uM/kg; assay type: functional, Canis lupus familiaris, Cardiac atrium; procedure, shortened: as §1
[29] = test system: Canis familiaris; assay: Heart Rate measured in canine just after inducing atrial flutter (AFL) termination by the compound at a dose of 12.0 uM/kg; assay type: functional, Canis lupus familiaris
[30] = test system: Canis familiaris; assay: Ventricular effective refractory period ([…]) measured in canine just after inducing atrial flutter (AFL) termination by the compound at a dose of 12.0 uM/kg; assay type: functional, Canis lupus familiaris, Heart; procedure, shortened: as §4
[31] = test system: Canis familiaris; assay: QT interval measured in canine 24-h Infarction model at an cumulative intravenous dose of 0.24 uM/kg; assay type: functional, Canis lupus familiaris; procedure, shortened: as §5

CCN(CCCCCC(C)(C)F)CCC[C@H](O)c1ccc(NS(C)(=O)=O)cc1.O=C(O)/C=C/C(=O)O
AERP [1]: 194 ms
No. of canine [2]: 0
QT interval [3]: 200 ms
QT interval [4]: 208 ms
No. of canine [5]: 1
AERP [6]: 153 ms
HR [7]: 111 beats min-1
HR [8]: 127 beats min-1
AFLCl [9]: 165 ms
VERP [10]: 138 ms
VERP [11]: 170 ms
VERP [12]: 142 ms
PVCs [13]: 68 number min-1 and 57 number min-1
Ventricular MAPD90 [14]: 170 ms
IVR [15]: 111 beats min-1
AERP [16]: 160 ms
BP [17]: 115 mmHg
No. of canine [18]: 1
No. of canine [19]: 2
IVR [20]: 138 beats min-1
QT interval [21]: 204 ms
QT interval [22]: 218 ms
HR [23]: 146 beats min-1
QT interval [24]: 213 ms
Atrial MAPD90 [25]: 148 ms
QT interval [26]: 238 ms
No. of canine [27]: 0
AERP [28]: 149 ms
HR [29]: 122 beats min-1
VERP [30]: 137 ms
QT interval [31]: 211 ms
